Data from PMC5896753 (ACS chemical biology, 2017).

Assays:
[1] = molecular target: T1, Chst15 (Homo sapiens, UniProt Q7LFX5); experiment: [35S]-labeling assay; format: biochemical; settings: 25 μM of inhibitor; normalized to the inhibition by compound 19; three independent measurements
T1 sequence (Q7LFX5 1-561): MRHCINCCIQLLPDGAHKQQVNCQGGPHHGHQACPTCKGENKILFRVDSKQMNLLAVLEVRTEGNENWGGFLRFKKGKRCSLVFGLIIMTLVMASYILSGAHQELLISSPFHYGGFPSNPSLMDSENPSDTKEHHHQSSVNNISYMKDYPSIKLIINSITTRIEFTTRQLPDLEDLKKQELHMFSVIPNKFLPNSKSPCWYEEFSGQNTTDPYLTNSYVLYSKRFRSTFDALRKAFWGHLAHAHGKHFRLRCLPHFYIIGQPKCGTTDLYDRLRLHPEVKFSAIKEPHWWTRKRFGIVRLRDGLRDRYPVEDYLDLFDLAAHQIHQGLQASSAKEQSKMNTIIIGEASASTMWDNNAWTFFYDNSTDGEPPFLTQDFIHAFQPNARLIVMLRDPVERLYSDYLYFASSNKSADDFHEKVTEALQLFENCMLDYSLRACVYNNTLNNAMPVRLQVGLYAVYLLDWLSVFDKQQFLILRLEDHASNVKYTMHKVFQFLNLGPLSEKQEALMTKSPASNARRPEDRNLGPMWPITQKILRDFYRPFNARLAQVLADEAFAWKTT

[2] = molecular target: T1, Chst15; experiment: enzyme-coupled fluorescence assay; format: biochemical
[3] = test system: Sult1c1; experiment: Sult1c1 counter-screen; format: biochemical; settings: concentrations tested 3-100 μM
[4] = molecular target: T1, Chst15; experiment: sulfotransferase specificity panel; format: biochemical
[5] = molecular target: T2, chondroitin 4-O-sulfotransferase Chst11 (Homo sapiens, UniProt Q9NPF2); experiment: sulfotransferase specificity panel; format: biochemical
T2 sequence (Q9NPF2 1-352): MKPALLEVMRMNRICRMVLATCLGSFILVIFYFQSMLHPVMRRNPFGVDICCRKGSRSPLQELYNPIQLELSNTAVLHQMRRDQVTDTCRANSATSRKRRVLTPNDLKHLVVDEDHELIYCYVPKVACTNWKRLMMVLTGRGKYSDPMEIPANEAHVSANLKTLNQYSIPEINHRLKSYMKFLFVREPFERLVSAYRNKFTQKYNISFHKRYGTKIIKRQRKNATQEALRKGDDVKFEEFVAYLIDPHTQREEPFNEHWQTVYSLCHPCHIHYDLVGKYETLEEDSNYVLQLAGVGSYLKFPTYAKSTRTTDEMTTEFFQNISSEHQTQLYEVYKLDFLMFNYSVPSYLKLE

[6] = molecular target: T3, chondroitin 2-O-sulfotransferase Ust (Homo sapiens, UniProt Q9Y2C2); experiment: sulfotransferase specificity panel; format: biochemical
T3 sequence (Q9Y2C2 1-406): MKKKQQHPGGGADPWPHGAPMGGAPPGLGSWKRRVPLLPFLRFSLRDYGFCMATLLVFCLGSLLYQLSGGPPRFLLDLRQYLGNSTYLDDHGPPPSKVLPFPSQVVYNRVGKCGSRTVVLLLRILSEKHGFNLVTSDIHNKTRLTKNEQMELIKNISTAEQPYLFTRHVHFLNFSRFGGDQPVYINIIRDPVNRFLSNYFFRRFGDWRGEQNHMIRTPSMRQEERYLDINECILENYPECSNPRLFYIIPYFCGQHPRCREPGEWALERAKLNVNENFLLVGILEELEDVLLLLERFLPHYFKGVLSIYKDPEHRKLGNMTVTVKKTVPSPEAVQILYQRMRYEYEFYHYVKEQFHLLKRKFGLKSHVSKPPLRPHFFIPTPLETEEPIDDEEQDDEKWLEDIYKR

[7] = molecular target: heparan 3-O-sulfotransferase Hs3st1 (Homo sapiens, UniProt O14792); experiment: sulfotransferase specificity panel; format: biochemical
Chain of heparan 3-O-sulfotransferase Hs3st1 (O14792 21-307): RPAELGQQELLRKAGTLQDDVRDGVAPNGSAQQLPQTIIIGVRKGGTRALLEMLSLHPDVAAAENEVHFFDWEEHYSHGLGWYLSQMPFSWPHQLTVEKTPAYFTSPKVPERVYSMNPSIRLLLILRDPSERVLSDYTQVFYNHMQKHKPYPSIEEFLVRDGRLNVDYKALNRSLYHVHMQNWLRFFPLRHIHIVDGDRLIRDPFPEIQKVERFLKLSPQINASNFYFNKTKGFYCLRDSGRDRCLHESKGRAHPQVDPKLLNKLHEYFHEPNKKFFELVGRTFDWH

[8] = molecular target: T4, Sult1e1 (Homo sapiens, UniProt P49888); experiment: sulfotransferase specificity panel; format: biochemical
T4 sequence (P49888 1-294): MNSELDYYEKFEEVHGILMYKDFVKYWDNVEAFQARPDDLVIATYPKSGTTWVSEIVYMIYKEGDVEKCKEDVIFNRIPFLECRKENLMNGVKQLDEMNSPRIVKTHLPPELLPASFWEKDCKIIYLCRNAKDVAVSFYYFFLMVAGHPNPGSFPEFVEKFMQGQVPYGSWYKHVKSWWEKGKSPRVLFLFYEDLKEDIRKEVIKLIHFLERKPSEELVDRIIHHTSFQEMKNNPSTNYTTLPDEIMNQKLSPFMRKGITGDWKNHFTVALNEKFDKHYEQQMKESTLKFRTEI

[9] = molecular target: T5, Sult2b1a (Homo sapiens, UniProt O00204); experiment: sulfotransferase specificity panel; format: biochemical
T5 sequence (O00204 1-350 isoform O00204-2): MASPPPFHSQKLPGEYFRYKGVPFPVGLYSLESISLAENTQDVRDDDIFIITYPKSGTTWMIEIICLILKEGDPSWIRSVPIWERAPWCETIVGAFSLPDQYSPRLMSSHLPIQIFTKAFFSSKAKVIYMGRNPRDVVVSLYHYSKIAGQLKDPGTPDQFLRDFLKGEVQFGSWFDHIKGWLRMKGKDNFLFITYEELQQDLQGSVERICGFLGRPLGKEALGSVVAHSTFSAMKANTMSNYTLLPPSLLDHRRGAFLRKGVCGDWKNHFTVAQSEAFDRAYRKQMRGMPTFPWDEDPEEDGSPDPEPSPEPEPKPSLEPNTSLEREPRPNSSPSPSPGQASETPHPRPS

[10] = molecular target: T6, Sult2b1b (Homo sapiens, UniProt O00204); experiment: sulfotransferase specificity panel; format: biochemical
T6 sequence (O00204 1-365): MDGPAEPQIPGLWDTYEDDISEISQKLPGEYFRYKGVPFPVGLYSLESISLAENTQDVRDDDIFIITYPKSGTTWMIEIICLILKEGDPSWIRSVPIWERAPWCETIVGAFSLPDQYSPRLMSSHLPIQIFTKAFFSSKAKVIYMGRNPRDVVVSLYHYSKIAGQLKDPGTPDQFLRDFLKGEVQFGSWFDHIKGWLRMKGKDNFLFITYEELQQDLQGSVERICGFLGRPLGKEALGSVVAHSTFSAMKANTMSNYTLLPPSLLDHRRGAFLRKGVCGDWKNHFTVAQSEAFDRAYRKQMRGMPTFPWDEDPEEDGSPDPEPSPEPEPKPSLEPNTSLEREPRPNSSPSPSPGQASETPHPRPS

[11] = molecular target: T1, Chst15; experiment: pre-incubation and ten-fold dilution experiments; format: biochemical
[12] = test system: Neu7 astrocytes; experiment: cell-surface CS-E expression, immunostaining with CS-E-specific antibody; format: cell-based
In short: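 Neu7 astrocytes were treated with test compound, with chlorate as comparator. Cells were co-stained with a CS-E-specific antibody and the nuclear stain DAPI, and average anti-CS-E fluorescence per condition was quantified from images. Mean ± S.E.M. of three experiments, 20-100 cells per experiment.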

[13] = test system: NIH3T3 fibroblasts; experiment: CS-E expression in fibroblasts; format: cell-based
[14] = test system: Neu7 astrocytes; experiment: disaccharide composition of secreted CSPGs; format: cell-based
[15] = test system: DRG neurons; experiment: in vitro CSPG boundary assay; format: cell-based, rat; settings: CSPGs from treated vs untreated Neu7 astrocytes
In short: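 Boundary assay: purified CSPGs from Neu7 astrocytes treated with or without test compound were mixed with Texas Red dye and spotted onto glass coverslips. DRG neurons were plated on the coverslips, and the percentage of neurites crossing the CSPG boundary was scored. Mean ± S.E.M. from five experiments, 20-40 cells each.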

[16] = liver microsome stability; format: in vitro ADME; settings: human
[17] = liver microsome stability; format: in vitro ADME; settings: mouse
[18] = liver microsome stability; format: in vitro ADME; settings: rat
[19] = in vivo pharmacokinetics after intravenous injection; set-up: species or system rats; settings: rat, 3 mg/kg
[20] = high concentrations of sodium chlorate, compared to untreated cells

## COc1cc(/C=C(\C#N)C(=O)Nc2ccc(Cl)cc2Cl)cc(Br)c1O [Compound 34]
[1]
  Relative Inhibition: 1.35 ± 0.12
[2]; CS-A substrate concentration varied
  mode of inhibition: mixed mode of inhibition
[2]; CS-A substrate concentration varied, pseudo first-order PAPS concentration
  Ki: 1.43 µM
[2]; PAPS concentration varied, fixed CS-A acceptor substrate (10 mM)
  Ki: 0.77 µM
[2]; PAPS concentration varied, fixed CS-A (10 mM)
  mode of inhibition: competitive mode of inhibition
[3]
  activity against Sult1c1: no activity
[4]
  IC50: 2 to 2.5 µM
[4]; GAG vs cytosolic sulfotransferases
  specificity for GAG sulfotransferases compared to cytosolic sulfotransferases: 8- to 18 fold
[5]
  IC50: 2 to 2.5 µM
[6]
  IC50: 2 to 2.5 µM
[7]
  IC50: 2 to 2.5 µM
[8]
  IC50: 19 to 42 µM
[9]
  IC50: 19 to 42 µM
[10]
  IC50: 19 to 42 µM
[11]; inhibitor pre-incubated with Chst15 for various lengths of time
  effect of pre-incubation time on Chst15 inhibition: Longer pre-incubation times lead to greater inhibition of the enzyme
[11]; up to 100 μM of 34
  Chst15 activity in ten-fold dilution experiments: rapidly restored
[12]; 10 μM or 25 μM
  cell-surface CS-E expression: significant, dose-dependent decrease
[13]
  CS-E expression: significant loss of CS-E expression
[14]; Astrocyte, read-out: reduction in the CS-E sulfation motif on secreted CSPGs
  inhibition at 25 µM: 67.8 ± 10.9%
[15]
  neurite crossing of CSPG boundary: crossed more freely
[16]
  stability in liver microsomes based on intrinsic clearance: good stability
[17]
  stability in liver microsomes based on intrinsic clearance: good stability
[18]
  stability in liver microsomes based on intrinsic clearance: good stability
[19]
  clearance: 21 mL/min/kg
  half-life: 1.6 h

## [Na+].[O-][Cl+2]([O-])[O-] [sodium chlorate]
[12]; doses as high as 25 mM, compared to 34
  cell-surface CS-E expression: did not reduce CS-E levels to as large an extent
[14]; [20]
  decrease in CS-E of secreted CSPGs: 31.6 ± 10.9%
  increase in uCS of secreted CSPGs: 39.7 ± 15.6%
